In ChEMBL document CHEMBL5038657, “Discovery of Novel Inhibitors of Uridine Diphosphate-N-Acetylenolpyruvylglucosamine Reductase (MurB) from Pseudomonas aeruginosa, an Opportunistic Infectious Agent Causing Death in Cystic Fibrosis Patients” (J Med Chem, 2022):

Legend:
Pseudomonas aeruginosa [1] = assay: Binding affinity to Pseudomonas aeruginosa MurB assessed as change in melting temperature at 1 mM by differential scanning fluorimetry
Outline: (§1)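 Recombinant Pa MurB (E. coli BL21(DE3)-expressed, SUMO tag cleaved; MurB–FAD complex) at 10 μM in 25 mM Tris–HCl pH 8.0, 150 mM NaCl, 5X SyproOrange with ligand in DMSO-d6. Ramped 25–95 °C in 0.5 °C steps of 30 s. ΔTm taken against DMSO-d6 reference, with NADP+ as positive control. Ligand at 5.0 mM run once (n = 1); at 1.0 mM run in triplicate (n = 3).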

[2] = Binding affinity to Pseudomonas aeruginosa MurB assessed as dissociation constant at 3 mM by isothermal titration calorimetry
Pseudomonas aeruginosa [3] = assay: Binding affinity to Pseudomonas aeruginosa MurB assessed as change in melting temperature at 5 mM by differential scanning fluorimetry; outline: as §1

Structure (SMILES)	ΔTm (Pseudomonas aeruginosa [1]) [°C]	Kd [2] [µM]	ΔTm (Pseudomonas aeruginosa [3]) [°C]
Cc1cc(C(=O)O)c(C)n1-c1ccc(Cl)cc1	1.5	–	–
Cc1ccc(C)c(-n2ncc(C(=O)O)c2C(F)(F)F)c1	2	138	–
Cc1c(C(=O)O)cc(CCO)n1-c1ccccc1	2	–	–
Cc1ccccc1-n1c(C)cc(C(=O)O)c1C	2	–	–
Cc1cc(Cl)c(Cl)cc1-n1ncc(C(=O)O)c1C(F)(F)F	5	–	–
CS(=O)(=O)NC(=O)c1cnn(-c2ccccc2)c1C(F)(F)F	0.5	–	–
CCOC(=O)c1cnn(-c2ccccc2Cl)c1C(F)(F)F	0	–	–
O=C(O)c1ccc(Cl)c(Cl)c1	0.5	–	1
Cc1c(C(=O)NS(=O)(=O)Cc2ccccc2)cnn1-c1ccccc1	0	–	–
Cc1c(C(=O)NCc2ccccc2)cnn1-c1ccccc1	0	–	–
O=C(O)c1cnn(-c2ccccc2F)c1C(F)(F)F	1	–	–
O=C(O)c1cnn(-c2ccccc2Br)c1C(F)(F)F	2	–	–
Cc1ccccc1-n1ncc(C(=O)O)c1C(F)(F)F	2	–	–
O=C(O)c1cnn(-c2ccccc2)c1C(F)(F)F	1	–	–
Cc1cccc(C)c1-n1ncc(C(=O)O)c1C(F)(F)F	2.5	–	–
O=C(O)c1cnn(Cc2ccccc2)c1C(F)(F)F	1	–	–
Cc1c(C(=O)O)nnn1-c1ccccc1	0.5	–	–
Cc1c(C(=O)O)cnn1-c1ccccc1	0.5	–	1.5
NCc1ccc2[nH]ccc2c1	0.2	–	1
Cc1cc(Cl)c(Cl)cc1-n1ncc(C(=O)NS(=O)(=O)c2ccccc2)c1C(F)(F)F	2.7	12	–
Cc1cc(Cl)c(Cl)cc1-n1c(C)cc(C(=O)O)c1C	3.5	24.1	–
Cc1cccc(C)c1-n1c(C)cc(C(=O)O)c1C	3	–	–

Structure (SMILES)	ΔTm (Pseudomonas aeruginosa [1]) [°C]	Kd [2] [µM]	ΔTm (Pseudomonas aeruginosa [3]) [°C]
NCc1ccc2sccc2c1	0	–	1
Cc1c(-n2c(C)cc(C(=O)O)c2C)ccc(Cl)c1Cl	4	–	–
Cc1cccc(C)c1-n1ncc(C(=O)NS(=O)(=O)c2ccccc2)c1C(F)(F)F	3	–	–
Cc1ccc(-n2ncc(C(=O)O)c2C(F)(F)F)c(C)c1	2.3	–	–
Cc1cc(CC(=O)O)on1	0	–	1
NC(=O)c1cccc(-n2ncc(C(=O)O)c2C(F)(F)F)c1	0.5	–	–
Cc1cccc(-n2ncc(C(=O)O)c2C(F)(F)F)c1C	2	–	–
O=C(O)c1cnn(-c2ccccc2Cl)c1C(F)(F)F	1.5	148	–
O=C(O)Cc1ccc(Cl)c(Cl)c1	1	–	1.5
Nc1c(C(=O)O)cnn1-c1ccccc1	0	–	–
Cc1c(-n2c(C)cc(C(=O)O)c2C(F)(F)F)ccc(Cl)c1Cl	2.7	11.4	–
Cc1cc(C(=O)O)c(C(F)(F)F)n1-c1ccccc1	2	112	–
O=C1Nc2ccccc2C1=O	1	–	3.5
Cc1nc(C(=O)O)c(C)n1-c1ccccc1	0.7	–	–
Cc1cc(C(=O)O)c(C)n1-c1ccc(Cl)c(Cl)c1	2.3	–	–
O=C(O)c1cnn(-c2c(Cl)cccc2Cl)c1C(F)(F)F	2.5	–	–
O=C(NS(=O)(=O)c1ccccc1)c1cnn(-c2ccccc2)c1C(F)(F)F	1	–	–
O=C(O)c1cnn(Cc2cccs2)c1C(F)(F)F	1	–	–
O=C(O)c1cnn(-c2ccccc2)c1CO	0.2	–	–
O=C(O)c1cnn(-c2cccnc2)c1C(F)(F)F	0.3	–	–
O=C(O)Cc1ccccc1	0	–	1
Cc1cc([N+](=O)[O-])ccc1-n1ncc(C(=O)O)c1C(F)(F)F	1.7	–	–

Structure (SMILES)	ΔTm (Pseudomonas aeruginosa [1]) [°C]	Kd [2] [µM]	ΔTm (Pseudomonas aeruginosa [3]) [°C]
O=C(O)c1cnn(-c2ccc(Cl)c(Cl)c2)c1C(F)(F)F	2.3	26.1	–
Cc1cc(C(=O)O)c(C)n1-c1cccc(Cl)c1	1.5	–	–
NC(=O)c1ccc[n+]([C@@H]2O[C@H](COP(=O)(O)OP(=O)(O)OC[C@H]3O[C@@H](n4cnc5c(N)ncnc54)[C@H](OP(=O)(O)O)[C@@H]3O)[C@@H](O)[C@H]2O)c1	3.5	–	–
O=C(O)c1cnn(-c2ccc(C(F)(F)F)cc2)c1C(F)(F)F	1	–	–
O=C(O)c1cnn(-c2ccncc2)c1C(F)(F)F	0	–	–
Cc1cc(C(=O)O)c(C)n1-c1ccccc1	2	110	–
CN1C(=O)C(=O)c2ccccc21	1	–	4
O=C(O)c1cnn(-c2ccccc2)c1O	0.7	–	–
Cc1cc(C(=O)O)c(C)n1Cc1cccs1	1.5	–	2
Cc1cccc(C)c1-n1ncc(C(=O)NS(=O)(=O)c2cccc(Br)c2)c1C(F)(F)F	1.3	–	–
O=C(O)COc1ccc(Cl)c(Cl)c1	1	–	1.5
O=C(O)c1cnn(-c2cccs2)c1C(F)(F)F	0.3	–	–
NC(=O)c1cnn(-c2ccccc2)c1C(F)(F)F	0	–	–
NC(=O)C1=CN([C@@H]2O[C@H](COP(=O)(O)OP(=O)(O)OC[C@H]3O[C@@H](n4cnc5c(N)ncnc54)[C@H](OP(=O)(O)O)[C@@H]3O)[C@@H](O)[C@H]2O)C=CC1	3	–	–
Cc1cc(C(=O)O)n[nH]1	0	–	1
O=C(O)CCc1cccc(Cl)c1	0.5	–	1
N#CCc1nc2ccccc2s1	0	–	1
Cc1cc(Cl)c(Cl)cc1-n1c(C)cc(C(=O)O)c1C(F)(F)F	4.7	–	–
Cc1c(-n2ncc(C(=O)O)c2C(F)(F)F)ccc(Cl)c1Cl	3.7	11.3	–
O=C(O)c1cnn(-c2ccccc2C(F)(F)F)c1C(F)(F)F	1	–	–
Cc1ccccc1-n1c(C)cc(C(=O)O)c1C(F)(F)F	2.5	–	–
